Holding throughout (conditions): stereoisomer not certain
The subject of one test is OR2J1. Summed up:
(§1)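 Whether a receptor–molecule pair is responsive (active) rests on the original authors' judgment that its measured signal was statistically different from baseline. Pairs without that judgment are non-responsive (inactive). Sources used varied assay methods, commonly transient luciferase assays in mammalian cell lines.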

The target in another test is T1, OR2J2 (Homo sapiens) (UniProt O76002).
T1 sequence (whole entry): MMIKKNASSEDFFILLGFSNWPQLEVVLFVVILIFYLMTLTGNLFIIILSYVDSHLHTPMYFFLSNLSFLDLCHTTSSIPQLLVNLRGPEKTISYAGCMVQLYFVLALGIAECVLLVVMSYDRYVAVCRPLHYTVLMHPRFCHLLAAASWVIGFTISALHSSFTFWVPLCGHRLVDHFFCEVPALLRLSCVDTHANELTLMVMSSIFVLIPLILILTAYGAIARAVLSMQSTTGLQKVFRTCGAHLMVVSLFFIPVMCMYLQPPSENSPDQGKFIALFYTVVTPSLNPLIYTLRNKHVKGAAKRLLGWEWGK
A digest of the protocol: as §1

The next test concerns the target T2, OR2L13 (Homo sapiens) (UniProt Q8N349).
T2 sequence (whole entry): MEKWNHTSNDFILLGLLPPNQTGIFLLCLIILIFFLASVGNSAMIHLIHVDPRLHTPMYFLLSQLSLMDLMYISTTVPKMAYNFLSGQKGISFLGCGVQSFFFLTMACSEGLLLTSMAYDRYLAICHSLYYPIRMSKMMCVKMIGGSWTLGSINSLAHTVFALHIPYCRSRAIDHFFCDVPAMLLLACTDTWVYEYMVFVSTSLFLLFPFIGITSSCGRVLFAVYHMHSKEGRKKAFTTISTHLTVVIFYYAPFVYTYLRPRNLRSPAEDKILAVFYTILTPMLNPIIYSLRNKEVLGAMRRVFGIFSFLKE
Summed up:
as §1

The next test concerns the target T3, OR2M3 (Homo sapiens) (UniProt Q8NG83).
T3 sequence (whole entry): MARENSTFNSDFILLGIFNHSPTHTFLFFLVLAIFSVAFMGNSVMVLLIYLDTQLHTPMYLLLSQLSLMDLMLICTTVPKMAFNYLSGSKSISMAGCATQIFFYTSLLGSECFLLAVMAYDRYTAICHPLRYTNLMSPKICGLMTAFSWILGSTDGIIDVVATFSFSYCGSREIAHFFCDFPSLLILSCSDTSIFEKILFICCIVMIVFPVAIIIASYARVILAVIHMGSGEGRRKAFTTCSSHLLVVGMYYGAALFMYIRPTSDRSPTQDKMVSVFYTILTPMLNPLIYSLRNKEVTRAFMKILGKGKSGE
Summed up: as §1

The test system of another test is T4, OR2H2.
T4 sequence (whole entry): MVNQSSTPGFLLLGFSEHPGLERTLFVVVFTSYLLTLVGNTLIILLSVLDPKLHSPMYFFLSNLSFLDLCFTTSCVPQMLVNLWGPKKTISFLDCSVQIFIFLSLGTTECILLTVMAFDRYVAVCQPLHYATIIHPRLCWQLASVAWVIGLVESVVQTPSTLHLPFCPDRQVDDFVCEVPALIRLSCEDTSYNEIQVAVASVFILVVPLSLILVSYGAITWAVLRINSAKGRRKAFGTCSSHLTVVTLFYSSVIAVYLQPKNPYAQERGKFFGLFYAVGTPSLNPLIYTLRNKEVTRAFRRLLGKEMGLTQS
A digest of the protocol: as §1

The target in the next test is T5, OR2J1 (Homo sapiens) (UniProt Q9GZK6).
T5 sequence (whole entry): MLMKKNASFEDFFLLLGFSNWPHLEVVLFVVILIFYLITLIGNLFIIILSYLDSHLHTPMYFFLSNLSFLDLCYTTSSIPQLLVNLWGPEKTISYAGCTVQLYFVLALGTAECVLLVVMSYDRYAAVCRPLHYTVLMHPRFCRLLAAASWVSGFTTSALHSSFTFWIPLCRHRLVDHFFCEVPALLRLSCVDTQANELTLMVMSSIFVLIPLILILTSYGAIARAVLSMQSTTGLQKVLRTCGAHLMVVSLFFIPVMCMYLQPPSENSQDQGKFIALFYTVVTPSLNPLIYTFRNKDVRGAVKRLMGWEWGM
Summed up:
as §1

Another test relates to T6, OR2J1 L14I V182A.
T6 sequence (whole entry): T5 sequence (whole entry) with L14I, V182A
A digest of the protocol:
as §1

The next test has as its target T7, OR2J3 (Homo sapiens) (UniProt O76001).
T7 sequence (whole entry): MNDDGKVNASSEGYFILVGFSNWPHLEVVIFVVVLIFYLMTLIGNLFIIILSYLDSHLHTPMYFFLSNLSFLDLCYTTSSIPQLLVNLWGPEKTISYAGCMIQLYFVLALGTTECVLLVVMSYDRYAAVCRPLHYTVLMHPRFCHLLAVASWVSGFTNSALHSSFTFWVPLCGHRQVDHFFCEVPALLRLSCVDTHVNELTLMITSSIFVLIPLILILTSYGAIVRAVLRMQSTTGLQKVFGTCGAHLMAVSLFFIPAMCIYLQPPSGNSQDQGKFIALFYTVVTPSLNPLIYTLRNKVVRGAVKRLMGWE
Summed up: as §1

For a further test, the system named is T8, OR2J3.
T8 sequence (whole entry): T7 sequence (whole entry) with V228I, I261M
Summed up: as §1

The target of a further test is T9, OR2K2 (Homo sapiens) (UniProt Q8NGT1).
T9 sequence (whole entry): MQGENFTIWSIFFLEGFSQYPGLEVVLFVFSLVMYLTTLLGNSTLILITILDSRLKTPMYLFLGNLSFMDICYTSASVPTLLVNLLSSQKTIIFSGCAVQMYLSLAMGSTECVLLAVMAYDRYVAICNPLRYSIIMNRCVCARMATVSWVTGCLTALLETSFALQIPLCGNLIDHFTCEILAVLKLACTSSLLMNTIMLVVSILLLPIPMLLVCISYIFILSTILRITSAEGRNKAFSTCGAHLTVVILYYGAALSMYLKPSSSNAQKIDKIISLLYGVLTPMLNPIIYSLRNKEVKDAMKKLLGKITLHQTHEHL
Summed up: as §1

Another test addresses T10, OR2L2 (Homo sapiens) (UniProt Q8NH16).
T10 sequence (whole entry): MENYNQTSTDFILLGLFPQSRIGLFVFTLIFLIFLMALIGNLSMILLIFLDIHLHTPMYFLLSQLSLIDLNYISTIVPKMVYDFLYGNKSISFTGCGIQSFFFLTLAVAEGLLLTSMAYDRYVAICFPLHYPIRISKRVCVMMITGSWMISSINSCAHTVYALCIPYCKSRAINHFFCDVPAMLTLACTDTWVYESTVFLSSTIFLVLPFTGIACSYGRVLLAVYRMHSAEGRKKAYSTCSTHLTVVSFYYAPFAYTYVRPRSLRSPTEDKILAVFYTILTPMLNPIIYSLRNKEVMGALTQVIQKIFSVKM
A digest of the protocol: as §1

A further test concerns the target T11, OR2L3 (Homo sapiens) (UniProt Q8NG85).
T11 sequence (whole entry): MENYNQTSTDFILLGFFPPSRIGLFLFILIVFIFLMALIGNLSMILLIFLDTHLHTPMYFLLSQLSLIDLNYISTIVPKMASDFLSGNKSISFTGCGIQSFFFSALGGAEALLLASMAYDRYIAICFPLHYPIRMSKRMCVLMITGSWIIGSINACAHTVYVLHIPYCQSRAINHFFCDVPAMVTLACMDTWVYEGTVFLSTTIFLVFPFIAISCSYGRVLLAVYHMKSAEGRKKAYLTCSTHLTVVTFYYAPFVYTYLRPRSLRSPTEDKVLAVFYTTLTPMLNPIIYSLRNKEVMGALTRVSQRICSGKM
A digest of the protocol: as §1

The target of a further test is T12, OR2L5 (Homo sapiens) (UniProt Q8NG80).
T12 sequence (whole entry): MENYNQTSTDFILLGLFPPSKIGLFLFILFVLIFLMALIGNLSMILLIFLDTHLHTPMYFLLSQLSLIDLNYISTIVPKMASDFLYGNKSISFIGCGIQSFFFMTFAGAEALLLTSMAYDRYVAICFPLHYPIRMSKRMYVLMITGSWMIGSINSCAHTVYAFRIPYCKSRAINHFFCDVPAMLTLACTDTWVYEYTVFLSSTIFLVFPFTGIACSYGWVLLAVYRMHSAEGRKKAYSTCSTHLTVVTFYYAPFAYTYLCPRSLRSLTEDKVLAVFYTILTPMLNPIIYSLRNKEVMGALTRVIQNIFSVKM
Summed up: as §1

The target in a further test is T13, OR2L8 (Homo sapiens) (UniProt Q8NGY9).
T13 sequence (whole entry): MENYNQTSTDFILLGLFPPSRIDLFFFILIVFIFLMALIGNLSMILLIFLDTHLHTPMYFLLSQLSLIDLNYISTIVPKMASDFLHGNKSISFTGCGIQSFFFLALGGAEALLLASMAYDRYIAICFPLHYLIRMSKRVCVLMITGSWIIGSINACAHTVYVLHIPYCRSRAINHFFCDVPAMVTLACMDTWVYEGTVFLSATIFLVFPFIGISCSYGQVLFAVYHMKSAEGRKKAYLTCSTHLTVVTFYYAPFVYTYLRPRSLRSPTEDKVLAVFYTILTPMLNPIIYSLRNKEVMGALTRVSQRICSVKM
A digest of the protocol:
as §1

For a further test, the target named is T14, OR2M2 (Homo sapiens) (UniProt Q96R28).
T14 sequence (whole entry): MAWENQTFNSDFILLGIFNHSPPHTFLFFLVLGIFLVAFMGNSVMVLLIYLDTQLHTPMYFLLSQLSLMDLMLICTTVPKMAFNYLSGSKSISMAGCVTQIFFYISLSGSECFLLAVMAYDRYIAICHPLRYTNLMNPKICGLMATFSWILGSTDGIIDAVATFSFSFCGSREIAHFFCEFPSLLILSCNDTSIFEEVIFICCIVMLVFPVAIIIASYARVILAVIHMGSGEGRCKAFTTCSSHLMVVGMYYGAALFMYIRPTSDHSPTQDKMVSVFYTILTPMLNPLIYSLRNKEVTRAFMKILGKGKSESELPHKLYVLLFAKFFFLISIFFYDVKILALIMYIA
Summed up: as §1

In another test the test system is T15, OR2J2.
T15 sequence (whole entry): T1 sequence (whole entry) with H74Y, A111T, A146V, A218T
Summed up:
as §1

The structures appear in SMILES notation. Numbering of substitutions follows the chain as printed.
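Note: active if original authors judged signal statistically different from baseline.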

For `O=c1ccc2ccccc2o1`, the “odorant receptor agonist call” value in the test on OR2J1, in the test with OR2L13 (Homo sapiens) and with OR2M3 (Homo sapiens) was “inactive” each time. Also, the “odorant receptor agonist call” value with OR2J2 (Homo sapiens) is “active”.

For the compound `O=C1Cc2ccccc2O1`, the “odorant receptor agonist call” value in the test with OR2J2 (Homo sapiens) was “inactive”.

Take `CCCC(=O)C(C)=O`: in the test with OR2J2 (Homo sapiens), the “odorant receptor agonist call” value is “inactive”.

With `O=C1CCOc2ccccc21`, in the test with OR2J2 (Homo sapiens), the “odorant receptor agonist call” value was “inactive”.

`CCCCCCC=CCCC=O`: the “odorant receptor agonist call” value in the test on OR2H2, with OR2J1 (Homo sapiens), in the test with OR2J1 L14I V182A, with OR2J2 (Homo sapiens), in the test with OR2J3 (Homo sapiens) and with OR2J3 was “inactive” throughout. The “odorant receptor agonist call” value in the test with OR2K2 (Homo sapiens), with OR2L13 (Homo sapiens), with OR2L2 (Homo sapiens), with OR2L3 (Homo sapiens), with OR2L5 (Homo sapiens) and in the test with OR2L8 (Homo sapiens) was “inactive” throughout. Further, the “odorant receptor agonist call” value with OR2M2 (Homo sapiens) and in the test with OR2M3 (Homo sapiens) was “inactive” in each case.

Take `CC(CO)CS` (stereo not given): the “odorant receptor agonist call” value with OR2J1 (Homo sapiens), with OR2J2 (Homo sapiens), with OR2J3 (Homo sapiens), with OR2K2 (Homo sapiens), in the test with OR2L13 (Homo sapiens) and in the test with OR2L2 (Homo sapiens) was “inactive” each time. In addition, the “odorant receptor agonist call” value with OR2L3 (Homo sapiens), with OR2L5 (Homo sapiens), with OR2L8 (Homo sapiens), with OR2M2 (Homo sapiens) and with OR2M3 (Homo sapiens) was “inactive” throughout.

Regarding `CC(=O)c1c(C)c([N+](=O)[O-])c(C(C)(C)C)c([N+](=O)[O-])c1C`, the “odorant receptor agonist call” value in the test with OR2J1 (Homo sapiens), with OR2J2 (Homo sapiens), with OR2J3 (Homo sapiens), with OR2K2 (Homo sapiens), in the test with OR2L13 (Homo sapiens) and with OR2L3 (Homo sapiens) was “inactive” throughout. Besides, the “odorant receptor agonist call” value with OR2L5 (Homo sapiens), with OR2L8 (Homo sapiens), with OR2M2 (Homo sapiens) and with OR2M3 (Homo sapiens) was “inactive” each time.

In the case of `CCCCCCCCS`, in the test with OR2J2 (Homo sapiens), the “odorant receptor agonist call” value is “inactive”.

`CC1=C(O)C(=O)C(C)O1` (stereo not given): the “odorant receptor agonist call” value in the test on OR2H2, in the test with OR2J1 (Homo sapiens), in the test with OR2J1 L14I V182A, in the test with OR2J2, in the test with OR2J3 (Homo sapiens) and in the test with OR2J3 was “inactive” in each case. Moreover, the “odorant receptor agonist call” value in the test with OR2K2 (Homo sapiens), with OR2L13 (Homo sapiens), with OR2L2 (Homo sapiens), with OR2L3 (Homo sapiens), in the test with OR2L5 (Homo sapiens) and with OR2L8 (Homo sapiens) was “inactive” in each case. Besides, the “odorant receptor agonist call” value with OR2M2 (Homo sapiens) and with OR2M3 (Homo sapiens) was “inactive” in each case.

Consider `CCCCCCC(C)=O`, for which the “odorant receptor agonist call” value with OR2J2 (Homo sapiens) was “inactive”.

On to `C=C(C)C1CCC(C)C(=O)C1` (stereo not given), for which the “odorant receptor agonist call” value with OR2J2 (Homo sapiens) was “inactive”.

Take `CCCCCCCCO`: the “odorant receptor agonist call” value with OR2L2 (Homo sapiens) was “inactive”.

The values above are taken from the M2OR odorant receptor database.
